Measured values: ChEMBL document CHEMBL1138557, “Synthesis and anticonvulsant activity of some substituted 1,2,4-thiadiazoles” (Eur J Med Chem, 2009)
Calls of active or inactive are those of the source. No cut-off for these calls is given here.

Tests used:
Mus musculus [1] = experiment: Anticonvulsant activity in ip dosed albino CF1 mouse assessed as minimum drug concentration required for inhibition of maximal electroshock-induced seizure in half or more of mouse after 0.5 hrs by MES test; type: functional
In short: (§1)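 Male CF-1 albino mice (18-25 g), groups of 4. Compound suspended in 0.5% methyl cellulose-water or PEG, given i.p. at 30, 100 and 300 mg/kg. Seizures induced by maximal electroshock (MES) or subcutaneous pentylenetetrazole (scPTZ), tested 0.5 and 4 h after dosing.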

Mus musculus [2] = experiment: Anticonvulsant activity in albino CF1 mouse assessed as inhibition of pentylenetetrazole-induced seizures in half or more of mouse at 300 mg/kg, ip after 4 hrs by scPTZ test; type: functional, organism-based; parameters: dose 300 mg/kg; in short: as §1
Mus musculus [3] = experiment: Neurotoxicity in ip dosed albino CF1 mouse assessed as minimum drug concentration required for motor impairment in half or more of mouse after 4 hrs by rotarod test; type: toxicity, organism-based; conditions: in vivo
In short: (§2)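 Motor impairment was tested on a rotorod in mice trained to stay on a rod of 3.2 cm diameter turning at 10 rev/min. Compound given i.p. at 30, 100 or 300 mg/kg, groups of 4, read at 0.5 and 4 h. Neurotoxicity was scored as failure to keep balance for at least 1 min in each of three trials. Value is the minimum dose affecting half or more of the animals.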

Mus musculus [4] = experiment: Neurotoxicity in ip dosed albino CF1 mouse assessed as minimum drug concentration required for motor impairment in half or more of mouse after 0.5 hrs by rotarod test; type: toxicity, organism-based; conditions: in vivo; in short: as §2
Mus musculus [5] = experiment: Anticonvulsant activity in ip dosed albino CF1 mouse assessed as minimum drug concentration required for inhibition of maximal electroshock-induced seizure in half or more of mouse after 4 hrs by MES test; type: functional; in short: as §1
Mus musculus [6] = experiment: Anticonvulsant activity in albino CF1 mouse assessed as inhibition of pentylenetetrazole-induced seizures in half or more of mouse at 300 mg/kg, ip after 0.5 hrs by scPTZ test; type: functional, organism-based; parameters: dose 300 mg/kg; in short: as §1
Mus musculus [7] = experiment: Anticonvulsant activity in albino CF1 mouse assessed as minimum inhibition of maximal electroshock-induced seizure in half or more of mouse at 300 mg/kg, ip after 4 hrs by MES test; type: functional, organism-based; parameters: dose 300 mg/kg; in short: as §1
Mus musculus [8] = experiment: Neurotoxicity in albino CF1 mouse assessed as motor impairment at 300 mg/kg, ip after 4 hrs by rotarod test; type: toxicity, organism-based; parameters: dose 300 mg/kg, route intraperitoneal; conditions: in vivo; in short: as §2
Rattus norvegicus = experiment: Sedative-hypnotic activity in phenobarbitone-activated albino Sprague-Dawley rat assessed as increase in sleeping time at 100 mg/kg pretreated for 30 mins before phenobarbitone sodium challenge relative to control; type: functional
In short: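 Compound dissolved in PEG and given at 100 mg/kg to groups of six animals. Phenobarbitone sodium was injected 30 min later. Sleep duration was recorded in minutes (mean ± SEM) and expressed as % increase over a phenobarbitone-only control.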

Mus musculus [9] = experiment: Anticonvulsant activity in albino CF1 mouse assessed as minimum inhibition of maximal electroshock-induced seizure in half or more of mouse at 300 mg/kg, ip after 0.5 hrs by MES test; type: functional, organism-based; parameters: dose 300 mg/kg; in short: as §1
Mus musculus [10] = experiment: Anticonvulsant activity in ip dosed albino CF1 mouse assessed as minimum drug concentration required for inhibition of pentylenetetrazole-induced seizures in half or more of mouse after 0.5 hrs by scPTZ test; type: functional; in short: as §1
Mus musculus [11] = experiment: Neurotoxicity in albino CF1 mouse assessed as motor impairment at 300 mg/kg, ip after 0.5 hrs by rotarod test; type: toxicity, organism-based; parameters: dose 300 mg/kg, route intraperitoneal; conditions: in vivo; in short: as §2

SMILES | Activity (Mus musculus [1]) [mg/kg] | Activity (Mus musculus [2]) | Activity (Mus musculus [3]) [mg/kg] | Activity (Mus musculus [4]) [mg/kg] | Activity (Mus musculus [5]) [mg/kg] | Activity (Mus musculus [6]) | Activity (Mus musculus [7]) | Activity (Mus musculus [8]) | Activity (Rattus norvegicus) [%] | Activity (Mus musculus [9]) | Activity (Mus musculus [10]) [mg/kg] | Activity (Mus musculus [11])
O=C1NC(=O)C(c2ccccc2)(c2ccccc2)N1 [PHENYTOIN] | 30 | inactive | 100 | 100 | 100 | inactive |  |  |  |  |  | 
c1cncc(Nc2nsc(Nc3cccnc3)n2)c1 | 300 | inactive |  | 100 |  | inactive | inactive | Non-toxic |  |  |  | 
CCOc1ccc(Nc2nsc(Nc3ccc(OCC)cc3)n2)cc1 | 100 | inactive | 300 | 300 | 300 | inactive |  |  | 36.7 |  |  | 
c1ccc(Nc2nsc(Nc3ccccn3)n2)nc1 | 300 | inactive |  | 100 |  | inactive | inactive | Non-toxic |  |  |  | 
O=c1snc(Nc2ccncc2)n1-c1ccncc1 | 300 | inactive |  | 100 |  | inactive | inactive | Non-toxic |  |  |  | 
O=c1snc(Nc2ccc(F)cc2)n1-c1ccc(F)cc1 | 100 | inactive |  | 300 |  | inactive | inactive | Non-toxic | 17.7 |  |  | 
c1cc(Nc2nsc(Nc3ccncc3)n2)ccn1 | 300 | inactive |  | 100 |  | inactive | inactive | Non-toxic |  |  |  | 
O=c1snc(Nc2cccc3ccccc23)n1-c1cccc2ccccc12 | 100 | inactive |  | 300 | 300 | inactive |  | Non-toxic | 16.4 |  |  | 
O=c1snc(Nc2cccnc2)n1-c1cccnc1 | 300 | inactive |  | 100 |  | inactive | inactive | Non-toxic |  |  |  | 
O=c1snc(Nc2ccccn2)n1-c1ccccn1 | 300 | inactive |  | 100 |  | inactive | inactive | Non-toxic |  |  |  | 
c1ccc2c(Nc3nsc(Nc4cccc5ccccc45)n3)cccc2c1 | 100 | inactive |  | 300 | 300 | inactive |  | Non-toxic | 22.7 |  |  | 
Fc1ccc(Nc2nsc(Nc3ccc(F)cc3)n2)cc1 | 100 | inactive |  | 100 | 300 | inactive |  | Non-toxic |  |  |  | 
c1cnc(Nc2nsc(Nc3ncccn3)n2)nc1 |  | inactive |  | 300 |  | inactive | inactive | Non-toxic | 59.5 | inactive |  | 
NC(=O)N1c2ccccc2C=Cc2ccccc21 [CARBAMAZEPINE] | 30 | inactive | 300 | 100 |  |  | inactive |  |  |  | 100 | 
O=c1snc(Nc2ncccn2)n1-c1ncccn1 | 300 | inactive |  |  |  | inactive | inactive | Non-toxic |  |  |  | Non-toxic
CCOc1ccc(Nc2nsc(=O)n2-c2ccc(OCC)cc2)cc1 | 100 | inactive | 300 | 300 | 300 |  |  |  | 67.1 |  | 300 | 
